Results from ChEMBL document CHEMBL1122685, “Identification of an acridine photoaffinity probe for trypanocidal action” (1984).

Assays:
Format in all cases: functional
Trypanosoma brucei [1] = assay: Trypanocidal activity against Trypanosoma brucei, exposure of parasites to compound prior to injection into mice at 10 e-4 M concentration in dark conditions
Outline: (§1)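 T. brucei EATRO 110 was separated from blood on DEAE-cellulose and washed in Tris-saline-glucose (TSG). Parasites at 5×10^6/mL in TSG were gently rotated 10 min with drug at the final concentration, kept dark under a red safelight until injection. Swiss mice, five per group, received 5×10^5 parasites ip in 0.1 mL. Read-out was mean days survival ±SD over 30 days, against untreated-parasite controls.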

Trypanosoma brucei [2] = assay: Trypanocidal activity against Trypanosoma brucei, exposure of parasites to compound prior to injection into mice at 10 e-4 M concentration in presence of light; set-up: unit: days
Outline: (§2)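 DEAE-purified T. brucei EATRO 110 at 5×10^6/mL in TSG was mixed with drug at the final concentration by gentle rotation for 10 min. Samples were light-activated for 10 min under a 30W fluorescent lamp 4 cm above. 5×10^5 treated parasites in 0.1 mL were injected ip into Swiss mice, five per group. Survival was scored daily for 30 days and reported as mean days ±SD, with untreated controls.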

Trypanosoma brucei [3] = assay: Trypanocidal activity against Trypanosoma brucei, exposure of parasites to compound prior to injection into mice at 10 e-5 M concentration in dark conditions; outline: as §1
Trypanosoma brucei [4] = assay: Trypanocidal activity against Trypanosoma brucei, exposure of parasites to compound prior to injection into mice at 10 e-5 M concentration in presence of light; set-up: unit: days; outline: as §2
Trypanosoma brucei [5] = assay: Compound is evaluated for trypanocidal activity against Trypanosoma brucei, by exposing the parasites directly to compound prior to injection to mice at 10 e-6 M concentration (pre) in presence of light.
Outline: (§3)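 Compound was irradiated 1 h before contact with T. brucei EATRO 110 (5×10^6/mL in TSG, final drug concentration). After 10 min gentle rotation, the mixture was irradiated again for 10 min under a 30W fluorescent lamp at 4 cm. 5×10^5 parasites in 0.1 mL were given ip to five Swiss mice per group. Read-out was mean days survival ±SD over 30 days, with untreated controls.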

Trypanosoma brucei [6] = assay: Trypanocidal activity against Trypanosoma brucei, exposure of parasites to compound prior to injection into mice at 10 e-6 M concentration in dark conditions; outline: as §1
Trypanosoma brucei [7] = assay: Trypanocidal activity against Trypanosoma brucei, exposur of parasites to compound prior to injection into mice at 10 e-6 M concentration in presence of light; set-up: unit: days; outline: as §2
Trypanosoma brucei [8] = assay: Compound is evaluated for trypanocidal activity against Trypanosoma brucei, by exposing the parasites directly to compound prior to injection to mice at 10 e-7 M concentration in dark conditions; set-up: unit: days; outline: as §1
Trypanosoma brucei [9] = assay: Compound is evaluated for trypanocidal activity against Trypanosoma brucei, by exposing the parasites directly to compound prior to injection to mice at 10 e-7 M concentration in presence of light; set-up: unit: days; outline: as §2
Trypanosoma brucei [10] = assay: Compound is evaluated for trypanocidal activity against Trypanosoma brucei, by exposing the parasites directly to compound prior to injection to mice at 10 e-5 M concentration (pre) in dark conditions
Outline: (§4)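 Drug was preirradiated 1 h with visible light, then added at the final concentration to T. brucei EATRO 110 (5×10^6/mL in TSG) and rotated 10 min. The parasites were then kept dark with a red safelight. Swiss mice, five per group, were injected ip with 0.1 mL holding 5×10^5 parasites. Mean days survival ±SD was scored over 30 days against untreated-parasite controls.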

Trypanosoma brucei [11] = assay: Compound is evaluated for trypanocidal activity against Trypanosoma brucei, by exposing the parasites directly to compound prior to injection to mice at 10 e-5 M concentration (pre) in presence of light; outline: as §3
Trypanosoma brucei [12] = assay: Compound is evaluated for trypanocidal activity against Trypanosoma brucei, by exposing the parasites directly to compound prior to injection to mice at 10 e-6 M concentration (pre) in dark conditions; outline: as §4

Row | SMILES | Mean survival time of infected mice (days) (Trypanosoma brucei [1]) | Activity (Trypanosoma brucei [2]) | Activity (Trypanosoma brucei [3]) | Activity (Trypanosoma brucei [4]) | Mean survival of mice (days) (Trypanosoma brucei [5]) | Activity (Trypanosoma brucei [6]) | Activity (Trypanosoma brucei [7]) | Activity (Trypanosoma brucei [8]) | Activity (Trypanosoma brucei [9]) | Activity (Trypanosoma brucei [10]) | Activity (Trypanosoma brucei [11]) | Activity (Trypanosoma brucei [12])
1 | Nc1ccc2c(N)c3ccccc3nc2c1 | 30 | 30 | 8.1 | 30 | 27.8 | 5 | 17.4 | 5.2 | 15 |  |  | 
2 | [N-]=[N+]=Nc1ccc2cc3ccc(N)cc3nc2c1 | 8.3 | 30 | 5.5 | 12.7 | 5.4 | 4.6 | 11.2 | 5.7 | 5.9 | 5.2 | 5.2 | 
3 | C[n+]1c2cc(N)ccc2cc2ccc(N=[N+]=[N-])cc21.[Cl-] | 30 | 30 | 18.2 | 30 | 5.5 | 6.9 | 30 | 6.4 | 30 |  |  | 6.3
4 | [N-]=[N+]=Nc1ccc2nc3ccccc3c(N)c2c1 | 9.8 | 30 | 5.4 | 30 | 4.6 | 4.8 | 11.6 | 4.6 | 6 |  |  | 
5 | [N-]=[N+]=Nc1ccc2cc3ccc(N=[N+]=[N-])cc3nc2c1 | 6 | 5.5 |  |  |  |  |  |  |  |  |  | 
6 | C[n+]1c2cc(N=[N+]=[N-])ccc2cc2ccc(N=[N+]=[N-])cc21.[Cl-] | 30 | 30 | 6 | 26.6 | 5.4 | 5.8 | 8.2 | 5.4 | 5.6 |  |  | 
7 | C[n+]1c2ccccc2cc2cc(N=[N+]=[N-])ccc21.[Cl-] | 30 | 30 | 14.5 | 13.9 | 4.8 | 4.4 | 5.5 | 4.8 | 4.2 |  |  | 
8 | [N-]=[N+]=Nc1ccc2c(N)c3ccccc3nc2c1 | 25.3 | 26.8 | 6.3 | 14.2 |  | 5.8 | 7.6 |  |  |  | 5.2 | 
9 | C[n+]1c2ccccc2c(N)c2ccccc21.[Cl-] | 30 | 30 | 5.4 | 21 | 6.2 | 4.2 | 5.8 |  |  |  |  | 
10 | C[n+]1c2ccccc2cc2ccc(N=[N+]=[N-])cc21.[Cl-] | 30 | 30 | 6.6 | 30 | 5 | 5.4 | 8.6 |  |  | 4.4 | 5.8 | 4.7
11 | C[n+]1c2ccccc2c(N=[N+]=[N-])c2ccccc21.[Cl-] | 30 | 30 | 3.6 | 20 | 8.6 | 5 | 6.8 | 5.2 | 6.2 |  |  | 
12 | C[n+]1c2ccccc2cc2cc(N)ccc21.[Cl-] | 30 | 30 | 5.8 | 6.8 |  | 3.6 | 6 |  |  |  |  | 
